# Reference: the EternaBench riboswitch data
# Test system: MS2 coat protein
# Assay: apparent Kd, MS2 coat protein; higher = weaker binding; RNA-MaP array; FMN 200 µM where present
# How it was run: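 On Illumina sequencing-chip clusters, designs were transcribed by stalled E. coli RNA polymerase and titrated with SNAP-549-labelled MS2 coat protein (0.7 or 1.5 nM, doubling to 3 µM), without and then with constant ligand, in 100 mM Tris-HCl pH 7.5, 80 mM KCl, 4 mM MgCl2, BSA, DTT, yeast tRNA and Tween-20. Apparent Kd is the median of filtered per-cluster curve fits to green signal normalised to red-channel RNA signal and control-cluster median Fmax.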
# [1] = designed as: OFF switch for flavin mononucleotide, no ligand
# [2] = ligand present: flavin mononucleotide, designed as: OFF switch for flavin mononucleotide
# [3] = designed as: ON switch for flavin mononucleotide, no ligand
# [4] = ligand present: flavin mononucleotide, designed as: ON switch for flavin mononucleotide
Sequence,apparent Kd [1] [nM],apparent Kd [2] [nM],apparent Kd [3] [nM],apparent Kd [4] [nM]
AGCAAGAGAGGAUAUACAUAGGAAAAAAAAGUCUGAUCCCUACAUGAGGAUCACCCAUGUAGAAGGCUCUGGCA,69.5,24.7,,
UGUUACUAGUAAGGAUAUACUUGCAAUUAGCUUGUAGAAGGUACAGUCUUUUGUAUAACAUGUUUACAUGAGGAUCACCCAUGU,,,10.4,9.05
GCAUGAAAUGUGAGGAUAUACCUCUGGAUACAUAGGUAGAAGGCACAUGAGGAUCACCCAUGUCCUAAACAUGC,34.7,42.2,,
GAAUAGGCAGGAUAUACAUGAGGAUCACCCAUGUGCCGGCGAAAGGUACGUUCGAAAGGUAGAAGGGCCUAAAC,78.6,288,,
GCAGCACACAUUAACAUGAGGAUCACCCAUGUCAAAAGACAUGAGGAUAUGCAUCUGAAGAAGAUGCAGAAGGCAUUGUGCUGC,,,467,24.2
GUGUAUCGCCUCGAGGAUAUCCUGUCAUGCACAUGAGGAUCACCCAUGUAAGAGCGAGUUUUUUGGGAGAAGGCGAGUUCUCGGU,,,90.3,30.4
UUACAGUGCGGGUAGGAUAUGUAGGGUGGUACAUGAGGAUCACCCAUGUAUCCACCCUUCGACCGGCAGAAGGGCCUGUCACUGC,,,14.3,14.3
GAUAGGACAGAGAAGGACAUAGCUAGAGAUACUAGCAUAAGAACUUUCACAUGAGGAUCACCCAUGUAGGAUAUCUGUCCUAUC,4.96,5.53,,
UCCGCCAAAGGAUAUACUGGGCGUUAAAAUCCUCUUAAAAGACAUGAGGAUCACCCAUGUAGAAGGUUGAGGAA,209,575,,
AUUGUAAUGUCAGGAUAUAUUAUAUUUUACAUAGUAGAAGGGAUAAUUAUACUCAUGUACAUGAGGAUCACCCAUGUUAAAUAU,,,179,29.6
GGAUAGGACAGAGGAUAUACAGAUAGGAUCUACUAUCAAACAGUCCUUACAUGAGGAUCACCCAUGUAGAAGGCUGUCCUAUCG,19.4,87.4,,
UUUUUGUCAGGAUAUCCACCCACCACCUUCGGGUGGUGGGUGGAGAAGGGACAUGAGGAUCACCCAUGUAGUUU,74.6,221,,
AGGUGAGCCGUCAGGAUAUGCGUUCCGUAGGGUCAGCAGAAGGGACAUGAGGAUCACCCAUGUUUCGCACGUGG,34.2,71.1,,
GUAGCUAACGGAGGAUAUUCAUACCGGAAACGGACAUGAGGAUCACCCAUGUGGCGAAAGCCAUGGGAGAAGGCCGUUAGCUAC,,,918,147
CCGCAAAUGGAGGAUAUCGUAUCGGAUACGAUACGAGAAGGCUAAACAUGAGGAUCACCCAUGUGUCCUAGCGG,14,15.5,,
GGAUGGGACAGAGGAUAUACGUGCUAGAGAUACUAGCAAAAUUUCCUCACAUGAGGAUCACCCAUGUAGAAGGCUGUCCUAUCG,15.2,513,,
CAAUUUAUAACAGGAUAUACAAUACAAUGAUUAGUAGAAGGGUUUAAUACAUGAGGAUCACCCAUGUCAUGUGUCAUAAUAACC,34.3,24.9,,
AGCGGCGCGGGCCACCGCAGAACCAGAAGGACAUGAGGAUCACCCAUGUAGCAGAACAGGGCGGUGUAGGAUAUGGCAGGCUCG,29.4,52.3,,
UGCACCAACGAGAAGGCACAGAUCCAGCUCUUGACAUGAGGAUCACCCAUGUGAGGAUAUCGUAGGUGCGAAUUGGGACAAUCU,11,98.2,,
GUUGUGUAAGGAGGAUAUGAGCUGAAACUCUUACAUGAGGAUCACCCAUGUCCGUAACUCAGGCAUCAGAAGGCCUAACGCAUU,,,686,23
CUGAUGUGAGGAUAUCGGGCUACGGCCAGGCCGCUAGCAUUCGAGAAGGCACAUGAGGAUCACCCAUGUGAGAA,25.4,39.8,,
AAACUGCCACAUGAGGAUCACCCAUGUAAAUAAAGUAUUUGGAGAAGGGCGAUAGCAAAGCUAUCGCAGGAUAUUCUCAGGCAG,,,20.3,15.3
AUAAGUCGAGGAUAUACAAAAUGCUAGCGAAAGCUAGCAUAACAUGAGGAUCACCCAUGUAGAAGGCGACAAUA,24.5,26.1,,
AGUUGACGAGAAGGAUAUCCGAACCUUUAAAGAGGAGAAGGUCUAUCAACAUGAGGAUCACCCAUGUACAUCGCUCGGGUGUCC,82.2,306,,
AUAAGCUCGUCAGGAUAUACGUCACUGCUUCGGCAGUGAGGUAAGAUCACAUGAGGAUCACCCAUGUAGAAGGGACGAGCUUAU,5.65,14.4,,
AAUUAGGUCACAGGAUAUACAACAACCAAUGCUGUAGAAGGGUGACACAUUCUUUGCUGACAUGAGGAUCACCCAUGUAACCAC,,,69.3,11.2
ACAUGGAAUACAGGAUAUGUAAGUUUUAAGUGGAUUGGUUAUUACUUUACAACAGAAGGGUAAUACAUGAGGAUCACCCAUGUA,,,30.1,25.3
AAACAUGUCCGAGGAUAUCUGGAAACAUUUUCAAGAGAAGGCGGACAUGAGGAUCACCCAUGUCUCUCCUCAUCCACUACAAAU,9.59,60.6,,

Sequence,apparent Kd [1] [nM],apparent Kd [2] [nM],apparent Kd [3] [nM],apparent Kd [4] [nM]
UGUCUAUUUGAAGGAUAUCUAAGCAUAAACCAGAGAGAAGGUCAAUUAUACAUGAGGAUCACCCAUGUUGAGAUUAAUGGGUUA,27.1,40.3,,
AAAUAGCGAGGAUAUACAUGAGGAUCACCCAUGUGGACUGAUGUCGCAUGUUUCAGUGGUAGAAGGUGCUCAAA,136,299,,
GUGCUUGUCGGAGGAUAUGGUUACAUGAGGAUCACCCAUGUUAUGCUUGGUUACUUGUUUAGUUUCCAGAAGGUCGGUUGGUUG,61.1,71.2,,
AGAGUUGACUCAGGAUAUACGGGAAUGUGCCGCGACAUGAGGAUCACCCAUGUAGAAGGGAGAGAGAAGAAGAGAUGUAGAAGA,56.1,54,,
CAUUAAUUGAUUAUUGAAUAUUUACAGGAUAUGUAACAUGAGGAUCACCCAUGUAAACAUGGAUUACAGAAGGGUAUUUAUAGA,37,26.1,,
UAUUAGUAAGGAUAUGAGACGUAGGACGCAAGUCCUACGUCUCAGAAGGUACAUGAGGAUCACCCAUGUUUAUU,18.1,24.4,,
CGUCUCAUAGGAUAUGCACGGAGGCAGGUCCUUGGCAACACACAUGAGGAUCACCCAUGUAGAAGGAUGCUACG,19.4,30.5,,
UUAUUUAUACAAGGAUAUCUAUUGUUAAUUCGACUUACAUGAGGAUCACCCAUGUUUUUAUGUUUAGAGAAGGUGUAUUUUCAG,,,90.4,51.9
AAAAAACAUGAGGAUCACCCAUGUGAGGAUAUAGGAAAAAAAAAAAAAAAAAAAAAAACUAGAAGGCACAAAAA,55.4,74.6,,
AGAGUGACAGGAUAUUGGAUUCCUAACAUGAGGAUCACCCAUGUAGUACGGUACUACUGUCAAGAAGGGUCACUCU,75.8,68.8,,
CGAUAUGAUGCAGGAUAUCUAUCUUGAAUGAGGAGAGAAGGGCAAAGGGAGACAUAAGCCUUAUUACAUGAGGAUCACCCAUGU,13.3,11.3,,
UAUAUAUAGUAAGGAUAUGUAUUUAUUCUAUAAACAGAAGGUACUGACAUGAGGAUCACCCAUGUUUUAGUGUGGGCAUGUAGA,39.9,38.8,,
AACAAUCUAUCUGAGGAUAUCAUGUCAAAGACAUGAGGAUCACCCAUGUACCAGGAAACUGGUUAUGAGAAGGCAGAUAGAUUGA,,,1260,54.8
ACGUGACGUUAGGAUAUUAACUACCUGCCAUCUUAAGAAGGAACGACAUGAGGAUCACCCAUGUGAAUCCGCGA,26.7,27,,
UCCUGGCGAGGAUAUACAAAGUUUUUCACGUUUUGUUACGAACAUGAGGAUCACCCAUGUAGAAGGUGCUACUG,116,103,,
UGGUACUAGGGAGGAUAUGGGAAGAUACAUGAGGAUCACCCAUGUUUAAGAAUGCCGAGACGCAACUAGAAGGCCCUAGUACCU,,,354,20.9
AUGCCUUAUGUAGGAUAUGCAUAGCGUUGCUAUGCAGAAGGACAUGAGGAUCACCCAUGUAUGUAUUCCAUACAUAUCUGGCAU,26.8,343,,
CUCAAACAUGAGGAUCACCCAUGUGUUGUCAUGGGAGGAUAUCCCAGUUCGUUGUCGUCGGGAGAAGGCCUAUGUC,,,65,29.3
AAAUCGCAAGGAUAUCGUCAGUCUGACAUGAGGAUCACCCAUGUUAUCUUGGUAUCAGAGCGAGAAGGUGCAAAGU,13,13.9,,
CAGGUAGACUGAGGAUAUACAUUAAACAGCUAGUCUAUCUAGCUGCUCACAUGAGGAUCACCCAUGUAGAAGGCAGUCUGCCUG,26.1,75,,
AAGUUAUAUACAUGAGGAUCACCCAUGUCAAAGGGAGUAAUCAGAAGGUACUAUUCAAUAAUUAGUAAGGAUAUGAAUUUUUAG,,,39.5,30.6
AAGUCACAUGAGGAUCACCCAUGUCGUAAACGAUGAGGAUAUAGGAAGAAAAAAAAAAAACUAGAAGGUAUUACAA,,,59.8,55.9
GCCAGGCAUGUAGGAUAUCCAUUGCGUCGCGUUGGAGAAGGGCAGCACACAUGAGGAUCACCCAUGUGGUCUCCCAUGAUGUGU,209,223,,
CCUCCACAUGAGGAUCACCCAUGUCAGGAUAUCGUGUGUGCUUUUUCGGUCUUUCGUGCGAGAAGGGACGUCUG,27.6,26.7,,
GGACAGCGAGGAUAUACGUGUACGUUAUCCUCUAUGGGUCAACAUGAGGAUCACCCAUGUAGAAGGCGCAUAAU,19.4,28.1,,
AAUUUACAGCUAGGAUAUACAUGAGGAUCACCCAUGUAAUGAUCGGAUCUUAUGAUCGUAUCAGUGUAGAAGGAGCAAAUAAGA,12.3,21.3,,
UUAUAUAGGUAGGAUAUCGAUUUUAAUUAUUUUCGAGAAGGGUCAACAUGAGGAUCACCCAUGUCAGCAUGUAU,58.7,49.1,,
